Source: publication PMC3629979 (Molecular imaging, 2010)

How the values were obtained:
U87MG tumor = experiment: In vivo NIRF optical imaging of U87MG tumor-bearing nude mice; details: for tumor to muscle ratio, time course: 1, 2 and 4 hours postinjection, in words; for tumor to muscle ratio, time course / tumor to muscle ratio: 0.5 nmol i.v.; for tumor to muscle ratio: light intensity ratio, 4 hours postinjection, mean ± SD, n = 3; for nonspecific tumor targeting / accumulation of unconjugated dye: Cy5.5 and Cy7 data not shown
in vivo = details: female, athymic nude, mouse, U87MG tumor, iv, 0.5 nmol
[1] = for kidney uptake: 4 hours postinjection, 0.5 nmol i.v., ex vivo imaging, in words; for excretion route: inferred from kidney uptake at 4 hours postinjection
murine integrin β3 = experiment: Immunofluorescence colocalization in U87MG tumor sections, murine integrin β3; type: in vivo; details: 1 nmol i.v., 30 minutes postinjection; frozen tumor sections; one mouse
Method in brief: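 Single female athymic nude mouse with subcutaneous U87MG xenograft (5 × 10⁶ cells, right front flank; tumours 100 to 300 mm³) given 1 nmol Cy5.5-labelled test compound by tail vein. Killed at 30 min, perfused with 20 mL PBS, tumour frozen-sectioned. Sections incubated 1 h at room temperature with hamster antimouse integrin β3 (1:100), then FITC secondary (1:200). Fluorescence microscopy overlay.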

Compound	tumor to muscle ratio, time course (U87MG tumor)	tumor to muscle ratio (U87MG tumor)	tissue uptake at 4 h (in vivo)	kidney uptake [1]	excretion route [1]	nonspecific tumor targeting / accumulation of unconjugated dye (U87MG tumor)	also measured
CC1(C)C(=CC=C2CCCC(C=CC3=[N+](CCCCCC(=O)N[C@@H](CCC(=O)NCCCC[C@@H]4NC(=O)[C@@H](Cc5ccccc5)NC(=O)[C@H](CC(=O)O)NC(=O)CNC(=O)[C@H](CCCNC(=N)N)NC4=O)C(=O)NCCCC[C@@H]4NC(=O)[C@@H](Cc5ccccc5)NC(=O)[C@H](CC(=O)O)NC(=O)CNC(=O)[C@H](CCCNC(=N)N)NC4=O)c4ccc(S(=O)(=O)O)cc4C3(C)C)=C2Oc2ccc(S(=O)(=O)O)cc2)N(CCCCS(=O)(=O)[O-])c2ccc(S(=O)(=O)O)cc21 [IRDye800-RGD2, IRDye800-E[c(RGDfK)]2]	increased tumor to muscle ratios from 1 to 4 hours	3.31 ± 0.22	2.71 ± 0.77 %ID/g	high kidney uptake	mainly excreted by the renal route	–	–
CC1(C)C(/C=C/C2=C(Oc3ccc(S(=O)(=O)O)cc3)C(=C/C=C3/N(CCCCS(=O)(=O)O)c4ccc(S(=O)(=O)[O-])cc4C3(C)C)/CCC2)=[N+](CCCCCC(=O)O)c2ccc(S(=O)(=O)O)cc21 [IRDye800, reference compound]	–	–	–	–	–	only a lower nonspecific tumor accumulation	–
CCN1C(=CC=CC=CC=CC2=[N+](CCCCCC(=O)O)c3ccc(S(=O)(=O)O)cc3C2(C)C)C(C)(C)c2cc(S(=O)(=O)[O-])ccc21 [Cy7, reference compound]	–	–	–	–	–	relatively high tumor-nonspecific targeting	–
CC1(C)C(=CC=C2CCCC(C=CC3=[N+](CCCCCC(=O)N[C@@H](CCC(=O)NCCOCCOCCOCCOCCC(=O)NCCCC[C@@H]4NC(=O)[C@@H](Cc5ccccc5)NC(=O)[C@H](CC(=O)O)NC(=O)CNC(=O)[C@H](CCCNC(=N)N)NC4=O)C(=O)NCCOCCOCCOCCOCCC(=O)NCCCC[C@@H]4NC(=O)[C@@H](Cc5ccccc5)NC(=O)[C@H](CC(=O)O)NC(=O)CNC(=O)[C@H](CCCNC(=N)N)NC4=O)c4ccc(S(=O)(=O)O)cc4C3(C)C)=C2Oc2ccc(S(=O)(=O)O)cc2)N(CCCCS(=O)(=O)[O-])c2ccc(S(=O)(=O)O)cc21 [IRDye800-PEG4-RGD2, IRDye800-E[PEG4-c(RGDfK)]2]	increased tumor to muscle ratios from 1 to 4 hours	4.63 ± 0.28	5.87 ± 1.21 %ID/g	high kidney uptake	mainly excreted by the renal route	–	–
Cy5.5 [reference compound]	–	–	–	–	–	relatively high tumor-nonspecific targeting	–
Cy5.5-E[PEG4-c(RGDfK)]2 [Cy5.5-PEG4-RGD2]	–	–	–	–	–	–	colocalization with murine integrin β3 (murine integrin β3): good colocalization
